{"data": "Assay results pooled from the literature", "target": "Myotonin-protein kinase (DMPK, Homo sapiens, UniProt Q09013)"}
{"Structure (SMILES)": "CNC(=O)c1cc(Oc2ccc(NC(=O)Nc3ccc(Cl)c(C(F)(F)F)c3)cc2)ccn1", "assay": "enzyme activity, inhibitor", "conditions": "0.3 µM", "quantity": "inhibition", "result": "-9%"}
{"Structure (SMILES)": "C=CC(=O)Nc1cc(Nc2nccc(Nc3cc(Cl)c(F)cc3C(C)(C)O)n2)c(OC)cc1N1CC[C@@H](N(C)C)C1", "assay": "enzyme activity, inhibitor", "conditions": "1 µM", "quantity": "inhibition", "result": "11%"}
{"Structure (SMILES)": "CCN(CC)c1ccc(C2=NNC(=O)CC2C)cc1[N+](=O)[O-] (stereo not shown)", "assay": "enzyme activity, inhibitor", "conditions": "10 µM", "quantity": "remaining activity", "result": "91%"}
{"Structure (SMILES)": "Nc1ncnc2occ(-c3ccc(NC(=O)Nc4cc(C(F)(F)F)ccc4F)cc3)c12", "assay": "cell-free assay, inhibitor", "conditions": "20 µM", "quantity": "remaining signal", "result": "73%"}
{"Structure (SMILES)": "CCC1(CC)NC(=O)c2c(c3ccc(Cl)c(Cl)c3n2C)C1C#N (stereo not shown)", "assay": "thermal stability, DSF", "conditions": "10 µM", "quantity": "ΔTm", "result": "0.2 °C"}
{"Structure (SMILES)": "CS(=O)(=O)c1cc(C2(NC(=O)c3cncc4c3cnn4-c3ccc(F)cc3)CC2)ccn1", "assay": "cell-free assay, competition with immobilised ligand", "conditions": "1 µM", "quantity": "remaining binding", "result": "99%"}
{"Structure (SMILES)": "Cn1c2c(Cl)c(Cl)ccc2c2cn[nH]c(=O)c21", "assay": "thermal stability, DSF", "conditions": "10 µM", "quantity": "ΔTm", "result": "0.4 °C"}
{"Structure (SMILES)": "CO[C@H]1CC[C@H](CNc2ccc(S(=O)(=O)NC(=O)c3ccc(N4CCN(CC5=C(c6ccc(Cl)cc6)CC(C)(C)CC5)CC4)cc3Oc3cnc4[nH]ccc4c3)cc2[N+](=O)[O-])CC1", "assay": "cell-free assay, competition with immobilised ligand", "conditions": "1 µM", "quantity": "remaining binding", "result": "91%"}
{"Structure (SMILES)": "Cn1c2c(Cl)c(Cl)ccc2c2cc(N)[nH]c(=O)c21", "assay": "thermal stability, DSF", "conditions": "10 µM", "quantity": "ΔTm", "result": "0.1 °C"}
{"Structure (SMILES)": "N#CCCc1ccc2c(c1)-c1[nH]c3ccc([N+](=O)[O-])cc3c1CC(=O)N2", "assay": "cell-free assay", "conditions": "0.5 µM", "quantity": "remaining signal", "result": "89.8%"}
{"Structure (SMILES)": "O=C(NCc1ncc(C(F)(F)F)cc1Cl)c1ccc2c(c1)C1(CCS(=O)(=O)CC1)[C@@H](C1CC1)N2S(=O)(=O)c1ccc(F)cc1", "assay": "cell-free assay, competition with immobilised ligand", "conditions": "1 µM", "quantity": "remaining binding", "result": "86%"}
{"Structure (SMILES)": "CC(C)(C)c1nc(-c2cccc(NS(=O)(=O)c3c(F)cccc3F)c2F)c(-c2ccnc(N)n2)s1", "assay": "enzyme activity, inhibitor, radiometric", "conditions": "1 µM", "quantity": "remaining activity", "result": "103%"}
{"Structure (SMILES)": "Cn1c2c(c3ccc(Cl)c(Cl)c31)C(C#N)C(C)(C)NC2=O (stereo not shown)", "assay": "thermal stability, DSF", "conditions": "10 µM", "quantity": "ΔTm", "result": "0.4 °C"}
{"Structure (SMILES)": "Cc1nc(C2CCN(C(=O)c3ccc(OC(F)(F)F)cc3N)CC2)c2ncc(N3CCN(C)CC3)cc2n1", "assay": "cell-free assay, competition with immobilised ligand", "conditions": "1 µM", "quantity": "remaining binding", "result": "100%"}
{"Structure (SMILES)": "Cn1c2c(c3ccc(Cl)c(Cl)c31)C(C#N)C1(CCN(C(=O)OC(C)(C)C)CC1)NC2=O (racemic)", "assay": "thermal stability, DSF", "conditions": "10 µM", "quantity": "ΔTm", "result": "-0.5 °C"}
{"Structure (SMILES)": "CC(C)(O)[C@H]1CC[C@H](Nc2ccc3ncc(-c4cccc(C(F)(F)F)c4)n3n2)CC1", "assay": "enzyme activity, inhibitor", "conditions": "1 µM", "quantity": "remaining activity", "result": "97.5%"}
{"Structure (SMILES)": "COc1cc2c(Nc3ccc(Br)cc3F)ncnc2cc1OCC1CCN(C)CC1", "assay": "cell-free assay", "conditions": "0.5 µM", "quantity": "remaining signal", "result": "94.6%"}
{"Structure (SMILES)": "Cc1ccc(Nc2nccc(N(C)c3ccc4c(C)n(C)nc4c3)n2)cc1S(N)(=O)=O", "assay": "enzyme activity, inhibitor", "conditions": "10 µM", "quantity": "inhibition", "result": "-12%"}
{"Structure (SMILES)": "Cc1sc(C(=O)NC2COC2)cc1-n1cc(NC(=O)Nc2c(F)cccc2Cl)cn1", "assay": "enzyme activity, inhibitor", "conditions": "10 µM", "quantity": "remaining activity", "result": "95.2%"}
{"Structure (SMILES)": "CCCOc1ccc(OC)c(F)c1C(=O)c1ccc(C(=O)N[C@@H]2CNC[C@H]2NC(=O)c2ccc3[nH]ncc3c2)cc1", "assay": "enzyme activity, inhibitor", "conditions": "10 µM", "quantity": "remaining activity", "result": "93%"}
{"Structure (SMILES)": "CS(=O)(=O)NCC[C@H](NC(=O)c1cncc2c1cnn2-c1ccc(F)cc1)c1ccnc(S(C)(=O)=O)c1", "assay": "cell-free assay, competition with immobilised ligand", "conditions": "1 µM", "quantity": "remaining binding", "result": "100%"}
{"Structure (SMILES)": "Cn1c2c(c3ccccc31)C(C#N)C(C)(C)NC2=O (stereo not shown)", "assay": "thermal stability, DSF", "conditions": "10 µM", "quantity": "ΔTm", "result": "-0.3 °C"}
{"Structure (SMILES)": "CN(c1ccnc(CNc2nc(Nc3ccc4c(c3)CC(=O)N4)ncc2C(F)(F)F)n1)S(C)(=O)=O", "assay": "cell-free assay, competition with immobilised ligand", "conditions": "1 µM", "quantity": "remaining binding", "result": "23%"}
{"Structure (SMILES)": "O=C1Nc2ccc(Cl)cc2C1=Cc1cc(Cl)c(O)c(Cl)c1", "assay": "cell-free assay", "conditions": "0.5 µM", "quantity": "remaining signal", "result": "112%"}
{"Structure (SMILES)": "CC(C)CC(=O)N1CCc2nc(-c3ccc(Br)cc3)nc(N(C)Cc3ccccc3)c2C1", "assay": "cell-free assay, competition with immobilised ligand", "conditions": "0.1 µM", "quantity": "remaining binding", "result": "87%"}
{"Structure (SMILES)": "CCN(CC)CCNC(=O)c1c(C)[nH]c(/C=C2\\C(=O)Nc3ccc(F)cc32)c1C", "assay": "enzyme activity, inhibitor", "conditions": "0.3 µM", "quantity": "inhibition", "result": "-8%"}
{"Structure (SMILES)": "O=C(O)[C@H]1[C@H](Cn2nnc3ccccc3c2=O)CC[C@@H]1C(=O)c1ccc(OCCC2CCOCC2)cc1", "assay": "cell-free assay, competition with immobilised ligand", "conditions": "1 µM", "quantity": "remaining binding", "result": "83%"}
{"Structure (SMILES)": "O=C(Nc1cnn(-c2csc(C(=O)NC3COC3)c2)c1)Nc1ccccc1Cl", "assay": "enzyme activity, inhibitor", "conditions": "5 µM", "quantity": "remaining activity", "result": "102%"}
